APJ agonist – APJ receptor agonism | 330,000 compounds, 0.11% hits | CHO-K1 APJ PathHunter beta-arrestin, luminescence; 0% DMSO wells, 100% apelin | P35414 | activation, % at 20 µM | AID 2520;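 active = activation more than six SD over the plate average, tested at 20 µM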;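 note: 0% = DMSO alone and 100% = apelin-13 at 10 nM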
Target sequence (P35414 whole entry, looked up): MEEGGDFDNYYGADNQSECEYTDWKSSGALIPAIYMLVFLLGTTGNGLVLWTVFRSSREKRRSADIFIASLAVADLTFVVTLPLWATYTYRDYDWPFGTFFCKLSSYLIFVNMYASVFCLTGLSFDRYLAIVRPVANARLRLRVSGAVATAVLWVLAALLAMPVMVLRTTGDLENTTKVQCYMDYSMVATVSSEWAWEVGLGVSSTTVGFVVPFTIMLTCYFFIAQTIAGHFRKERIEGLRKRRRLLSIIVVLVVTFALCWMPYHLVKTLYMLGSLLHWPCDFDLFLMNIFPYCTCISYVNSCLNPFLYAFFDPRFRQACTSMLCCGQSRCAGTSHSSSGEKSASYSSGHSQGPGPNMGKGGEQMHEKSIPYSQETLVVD
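Assay system: CHO-K1 cells stably expressing ProLink-tagged human APJ and arrestin–beta-gal acceptor. Compound dosing: 20 µM single point, 1% DMSO. Times: 16-18 h seeding, 90 min dark compound exposure, 60 min detection. Detection: beta-gal luminescence. Evaluation: APJ–arrestin association signal. Controls: negative DMSO alone, positive Apelin-13 at 10 nM.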
CCR6 antagonist – antagonists of human CCR6 receptor | CHO-K1 CCR6 PathHunter beta-arrestin, luminescence, CCL20-stimulated | inhibition, % at 20 µM | P51684 | 340,000 compounds, 0.49% hits;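 active = compounds whose inhibition of the agonist-driven luminescence signal at 20 µM reaches about 50%, limit read from the data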;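 note: cells stimulated with CCL20 at 14 nM final; plate controls were DMSO with CCL20 for no effect and DMSO without agonist for full effect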
CXCR6 block – inhibitors of human CXCR6 receptor; 360,000 compounds, 0.36% hits; AID 602244; O00574; inhibition, % at 20 µM; CHO-K1 PathHunter CXCR6 beta-arrestin, luminescence; in the data active = inhibition above about 34%, passing the limit was not always enough;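 note: antagonist mode with CXCL16 agonist at 10 nM final; 0% = 10 nM CXCL16 with DMSO and 100% = unstimulated wells without agonist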
HTR2A ag – activates the mouse 5-HT2A serotonin receptor | 360,000 compounds, 0.66% hits | CHO-K1 mHTR2A beta-arrestin complementation, luminescence; percent of 30 µM serotonin response | activation, % at 7.6 µM | P35363;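 active = activation above a run cutoff, the mean activation of all tested compounds plus 3 SD, cut at about 14% in these data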;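 note: 0% = plate median of compound wells and 100% = 30 µM serotonin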
EBI2 block – antagonists of human EBI2 receptor; P32249; EBI2 beta-arrestin recruitment, luminescence, 7a,25-OHC stimulated; inhibition, % at 5 µM; 360,000 compounds, 0.81% hits; AID 651636; in the data active = inhibition above about 38%;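 note: enzyme fragment complementation signal reports receptor beta-arrestin coupling in cells; 0% = agonist plus DMSO wells and 100% = wells without agonist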
Target sequence (P32249 whole entry, looked up, the tested form may be a part): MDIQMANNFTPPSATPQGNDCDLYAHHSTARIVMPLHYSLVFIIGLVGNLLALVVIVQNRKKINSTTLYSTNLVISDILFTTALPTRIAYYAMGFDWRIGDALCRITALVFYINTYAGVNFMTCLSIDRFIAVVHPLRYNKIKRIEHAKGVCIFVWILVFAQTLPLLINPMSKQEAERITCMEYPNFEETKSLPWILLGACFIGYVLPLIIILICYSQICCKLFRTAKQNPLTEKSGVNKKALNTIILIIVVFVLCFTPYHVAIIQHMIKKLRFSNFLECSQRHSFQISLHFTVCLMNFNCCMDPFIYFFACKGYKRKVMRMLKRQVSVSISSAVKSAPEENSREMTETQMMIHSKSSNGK
APJ antag – APJ receptor antagonism | AID 2521 | 330,000 compounds, 0.32% hits | P35414 | inhibition, % at 20 µM | CHO-K1 APJ beta-arrestin complementation, luminescence;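 active = inhibition above about 40% at 20 µM, limit read from the data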;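 note: cells challenged with 10 nM apelin-13 agonist together with compound; plate controls were apelin-13 plus DMSO wells for no effect and DMSO wells lacking apelin-13 for full effect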
EBI2 antag conf – confirmation of human EBI2 receptor antagonists. shares compounds with EBI2 block. EBI2 beta-arrestin luminescence, 7a,25-OHC antagonism. inhibition, % at 5 µM. 2,400 compounds, 29% hits. AID 651997;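 active = inhibition of at least 50%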
EBI2 agonist – counter-screen for EBI2 antagonists: EBI2 agonist activity; shares compounds with EBI2 block; 2,400 tested, under 10 active; EBI2-expressing cells, agonist mode, luminescence, 60 min; 0% vehicle, 100% 7α,25-dihydroxycholesterol control; AID 652000; activation, % at 5 µM;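 active = activation of at least 50%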
bGal cs – counter-screen for EBI2 antagonists: E. coli beta-galactosidase inhibition; purified beta-galactosidase, luminescent Galacton Star, 15 min; 2,400 compounds, 1% hits; inhibition, % at 5 µM; shares compounds with EBI2 block; AID 652176;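 active = replicate-average signal at least 3 plate SD below neutral wells, shown as high inhibition, flagging enzyme-inhibiting false positives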;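 note: 0% = DMSO wells with enzyme and 100% = wells lacking enzyme; higher means stronger loss of beta-gal luminescence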
An asterisk follows results filed as active; x = no result shown. A selection: hits, their analogues and other compounds. The true share with any hit is near 2.1%.

SMILES | APJ agonist | CCR6 antagonist | CXCR6 block | HTR2A ag | EBI2 block | APJ antag | EBI2 antag conf | EBI2 agonist | bGal cs
Cn1c(=O)n(C)c2cc([N+](=O)[O-])c(N3CCN(C(=O)c4cccc(F)c4)CC3)cc21 | -4.9 | 22.0 | 18.3 | -2.8 | 13.1 | 17.2 | x | x | x
CCOc1ccc(-c2cc(C(=O)N/N=C(\C)c3cccnc3)c3ccccc3n2)c(OCC)c1 | 7.7 | -3.9 | -7.7 | 4.2 | -2.6 | -12.4 | x | x | x
CC(C)C1CCN(C(=O)C2CCC(=O)N(CCc3ccc(Cl)cc3)C2)CC1 (configuration not stated) | -2.1 | 4.7 | -9.2 | 0.4 | 78.9* | -2.6 | 50.2* | 0.1 | 11.7
CCCCCCSc1ccc(-c2nc3ccc(C)cn3c2NC2CCCCC2)cc1 | 0.2 | 11.6 | 5.9 | -1.7 | 44.8* | -36.1 | 22.4 | 1.6 | 8.1
O=C(NCCOc1ccc(Cl)cc1)C(=O)NCC1CCCO1 (configuration not stated) | -2.3 | -0.5 | -0.2 | -4.1 | 15.2 | -21.7 | x | x | x
CC(=O)n1cc([C@H]2C=C(C(=O)N3CCN(Cc4ccc5c(c4)OCO5)CC3)O[C@@H](OCc3ccc(CO)cc3)C2)c2ccccc21 | -1.8 | -4.3 | 6.1 | -5.2 | 41.8 | -12.9 | x | x | x
Cc1cccc(Oc2nc3ccccn3c(=O)c2/C=C(\C#N)C(=O)NC2CCS(=O)(=O)C2)c1 (configuration not stated) | -0.9 | -0.9 | 5.2 | 4.8 | 45.0* | -5.8 | 53.3* | -0.2 | -17.8
Cc1ccc(CNC(=O)C2CCC(CNS(=O)(=O)c3cccc4cccnc34)CC2)cc1 (configuration not stated) | -3.0 | 11.7 | 0.5 | -13.5 | 50.3* | -28.4 | 38.9 | -0.8 | -10.3
COc1ccc(C(=O)/C=C/c2ccc(OC(=O)c3cc(OC)c(OC)c(OC)c3)cc2)cc1 | -2.0 | 17.0 | 2.7 | -0.1 | 45.0* | -8.4 | 10.4 | 0.7 | 7.6
Cc1ccc2c(c1)N(CC(=O)NC1CCCC1)C(=O)c1cccnc1O2 | -1.3 | 1.2 | -2.9 | -3.8 | -9.1 | -70.2 | x | x | x
O=C(NC1CC(=O)N(c2ccc(Cl)cc2)C1)N1CCN(C(=O)c2ccco2)CC1 (configuration not stated) | -1.8 | 2.9 | -1.2 | 2.2 | 66.4* | -6.7 | 48.5 | -0.6 | 5.3
CN(C(=O)c1ccc(=O)n(Cc2ccc(Cl)cc2)c1)c1ccccc1 | -0.4 | 4.3 | -2.4 | -0.9 | 56.0* | -13.2 | 36.4 | -1.2 | -14.1
CN(C(=O)COC(=O)COc1ccc(Cl)cc1)C1CCCCC1 | -2.6 | -14.0 | -6.6 | -6.0 | 3.4 | -29.6 | x | x | x
COc1ccc(/C=N/n2cnn(Cc3ccccc3Cl)c2=S)cc1 | 0.0 | 14.6 | 9.9 | -1.1 | 48.9* | -11.2 | 45.4 | -0.9 | -10.8
O=C(COc1ccccc1)Nc1ccccc1N1CCCCC1 | -6.3 | 19.8 | 1.8 | -5.6 | 45.3* | -4.2 | 24.1 | -2.0 | -8.7
COc1cccc(-c2nc(-c3ccc(NC(=O)Cc4ccccc4OC)cc3)no2)c1 | x | -0.5 | -1.9 | -0.4 | -1.1 | x | x | x | x
COc1ccc(S(=O)(=O)N[C@@H](Cc2ccccc2)C(=O)N2CC[C@@]3(O)CCCC[C@H]3C2)cc1 | 3.1 | 13.6 | 1.1 | 0.6 | -8.7 | 7.6 | x | x | x
Cc1ccccc1C(=O)O/N=C(\N)Cc1cccs1 | 28.2 | -22.2 | -7.9 | 6.0 | 1.1 | -72.5 | x | x | x
O=C(Nc1ccc(O)cc1)c1ccc2c(c1)C(=O)N(Cc1cccnc1)C2=O | 6.3 | 5.2 | -1.0 | -3.6 | -9.2 | 8.4 | x | x | x
CC(CN1CCOCC1)OC(=O)/C=C/c1ccccc1 (configuration not stated) | -2.3 | 5.6 | 3.6 | -3.4 | -1.8 | -3.6 | x | x | x
Cc1ccc(C)c(N2CCN(C(=O)c3ccc4c(c3)c(C)c(C)n4C)CC2)c1 | -4.1 | 9.4 | 4.7 | 0.2 | 72.7* | 3.9 | 58.3* | 0.0 | -9.7
CN(C)c1ccc(C(=O)/C=C/c2ccc(Br)cc2)cc1 | -0.2 | 14.3 | 8.5 | 3.1 | 85.6* | -10.0 | 63.9* | -0.8 | -21.5
Cc1cc(C)c(C#N)c(SCc2[nH]nc3c2C(c2ccc(F)cc2)C(C#N)=C(N)O3)n1 (configuration not stated) | 0.2 | 2.1 | -3.4 | -8.9 | 83.5* | 14.1 | 56.5* | 1.2 | 8.0
Cc1ccc(C2/C(=C(\O)c3ccc4c(c3)OCCO4)C(=O)C(=O)N2Cc2cccnc2)cc1 (configuration not stated) | 5.0 | 7.9 | 1.4 | -3.0 | -6.6 | -39.0 | x | x | x
O=C(/C=C/c1ccc(OCc2ccccc2)c(OCc2ccccc2)c1)c1cccnc1 | 2.0 | -11.1 | -3.2 | -4.8 | 46.2* | -13.9 | 30.6 | 0.4 | 6.5
SMILES | APJ agonist | CCR6 antagonist | CXCR6 block | HTR2A ag | EBI2 block | APJ antag | EBI2 antag conf | EBI2 agonist | bGal cs
Cc1ccccc1NS(=O)(=O)c1ccc(C(=O)N2CCCC2)cc1 | -2.1 | -4.8 | -5.8 | 7.3 | -0.7 | -27.9 | x | x | x
Cc1cc(Cl)cc(C)c1OCC(=O)N1CCN(c2ncccn2)CC1 | -0.8 | 2.8 | 4.8 | 1.6 | 75.7* | -1.2 | 42.2 | -1.5 | -15.7
CS(=O)(=O)c1ccc(Cl)c(NC(=O)CSc2nnc(-c3cccs3)n2N)c1 | -3.2 | -9.8 | 1.0 | -1.5 | -8.9 | 2.4 | x | x | x
OC[C@@H]1CN(Cc2ccc(F)cc2)C[C@H](n2cnc3c(NC4CC4)ncnc32)O1 | x | x | -6.4 | 0.3 | 64.6* | x | 65.6* | 1.1 | 9.3
CCC(C)c1c(NS(=O)(=O)c2ccc(C)cc2)o[nH]c1=O (configuration not stated) | x | 9.7 | -0.6 | -5.7 | 0.2 | x | x | x | x
CCCCC(=O)NC(c1cccc([N+](=O)[O-])c1)c1c(OC(C)=O)ccc2ccccc12 (configuration not stated) | -7.3 | 24.2 | 21.2 | 8.1 | 39.0* | 3.9 | 10.1 | 0.0 | 12.4
CC(NC(=O)Nc1ccc(Cl)cc1)C1CCCO1 (configuration not stated) | -3.7 | 1.4 | 3.4 | 0.1 | 1.3 | -10.0 | x | x | x
O=C(CSc1nnc(Cc2ccccc2)o1)N1CCCc2ccccc21 | 8.5 | 9.3 | -0.8 | 0.8 | 11.5 | -15.3 | x | x | x
CCOC(=O)C1(CC2CCCCO2)CCN(C(=O)Nc2ccc(SC)cc2)CC1 (configuration not stated) | -3.6 | 13.8 | 2.9 | -6.2 | 40.4* | 7.7 | 18.8 | 0.7 | 2.2
N#Cc1ccc(C(=O)Nc2ccc3ccccc3c2)cc1 | -1.4 | 4.1 | -4.2 | -10.5 | 59.6* | 1.5 | 51.2* | 2.7 | 1.5
Cc1ccc(S(=O)(=O)NC(CC(=O)NC2CCCC2)c2ccco2)cc1 (configuration not stated) | -1.5 | -17.4 | 15.7 | -4.0 | -2.5 | 12.0 | x | x | x
CCCC(NC(=O)CCc1c(C)c2cc3c4c(oc3c(C)c2oc1=O)CCCC4)C(=O)O (configuration not stated) | -1.3 | 19.7 | -4.3 | 0.6 | 4.2 | 10.3 | x | x | x
